Screens (PubChem)
Rows were chosen to be rich in hits. Some 3% of all compounds tested hit in one or more screens of this group.
proKLK7 act = proKLK7 (human) activation, primary screen; AID 652039; activation, % at 7 µM; purified proKLK7, EDANS-DABCYL substrate fluorescence; 100% is mature enzyme control, 0% vehicle; actives 0.9% (n = 370,000);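 active = activation above the mean of all tested compounds plus 3 SD, computed per campaign excluding outliers beyond control limits, cut at about 13% in these data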
PLC-gamma1 inh = PLC-gamma1 (human) inhibition, primary screen; inhibition, % at 12.2 µM; actives 0.84% (n = 370,000); AID 720700; P19174; purified PLC-gamma1, fluorogenic substrate, fluorescence
Target sequence (P19174 whole entry, looked up): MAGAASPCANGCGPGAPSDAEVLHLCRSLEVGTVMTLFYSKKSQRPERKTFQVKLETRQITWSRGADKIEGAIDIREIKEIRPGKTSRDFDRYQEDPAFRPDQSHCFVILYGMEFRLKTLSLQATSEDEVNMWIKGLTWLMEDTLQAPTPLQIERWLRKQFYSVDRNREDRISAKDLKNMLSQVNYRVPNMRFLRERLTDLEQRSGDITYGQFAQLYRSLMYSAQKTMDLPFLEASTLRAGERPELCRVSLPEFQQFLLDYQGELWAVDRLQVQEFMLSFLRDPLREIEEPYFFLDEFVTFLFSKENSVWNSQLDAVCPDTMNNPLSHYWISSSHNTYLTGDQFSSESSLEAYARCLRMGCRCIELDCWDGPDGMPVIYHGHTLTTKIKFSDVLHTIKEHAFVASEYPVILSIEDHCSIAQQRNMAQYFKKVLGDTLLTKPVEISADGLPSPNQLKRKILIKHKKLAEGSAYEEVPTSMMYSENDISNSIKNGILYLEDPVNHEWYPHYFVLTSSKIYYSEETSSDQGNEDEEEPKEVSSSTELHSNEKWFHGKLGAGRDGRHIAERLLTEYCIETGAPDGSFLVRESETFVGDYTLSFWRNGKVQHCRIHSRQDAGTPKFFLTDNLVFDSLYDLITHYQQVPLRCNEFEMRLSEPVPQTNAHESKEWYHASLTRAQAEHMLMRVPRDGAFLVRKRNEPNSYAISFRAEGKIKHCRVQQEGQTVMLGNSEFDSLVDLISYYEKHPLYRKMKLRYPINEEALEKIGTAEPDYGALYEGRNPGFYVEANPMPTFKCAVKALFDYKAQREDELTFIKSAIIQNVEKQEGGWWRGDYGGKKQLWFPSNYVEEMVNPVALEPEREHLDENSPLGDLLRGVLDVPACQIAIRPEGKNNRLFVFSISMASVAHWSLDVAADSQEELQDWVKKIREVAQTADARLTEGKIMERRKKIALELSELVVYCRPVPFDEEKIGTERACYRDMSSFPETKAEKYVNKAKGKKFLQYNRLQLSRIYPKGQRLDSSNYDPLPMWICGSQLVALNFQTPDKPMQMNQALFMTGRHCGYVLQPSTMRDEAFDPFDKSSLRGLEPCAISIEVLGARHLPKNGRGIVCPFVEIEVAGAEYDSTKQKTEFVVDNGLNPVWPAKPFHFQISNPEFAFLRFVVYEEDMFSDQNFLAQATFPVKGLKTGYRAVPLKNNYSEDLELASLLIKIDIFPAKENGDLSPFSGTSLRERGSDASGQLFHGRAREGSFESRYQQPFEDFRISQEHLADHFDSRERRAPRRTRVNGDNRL
PLC-beta3 inh = inhibitors of human phospholipase C beta3. Purified PLC-beta3, fluorogenic substrate, fluorescence. inhibition, % at 12.2 µM. Q01970. actives 0.18% (n = 370,000); in the data active = inhibition above about 11%;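 also: 0% = median of compound wells on plate and 100% = full blocker control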
NRP1-CendR mod = alters CendR peptide binding to human NRP-1 | FAM-RPARPAR peptide binding to NRP-1, fluorescence polarization | inhibition, % at 25 µM | actives 0.85% (n = 360,000) | AID 602438;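 active = inhibition or corrected inhibition above about 18%, plus a signal ratio from 0.5 to 1.5, limit read from the data, passing the limit was not always enough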
Tn7 DDE FP = DD(E)-Tn7 binding inhibition, primary FP screen. AID 720508. FP displacement of FITC-Tn7 peptide from fibrin DD(E); 0% = median of compound wells per plate. P02675. actives 0.13% (n = 370,000). inhibition, % at 8.3 µM;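 active = inhibition above the mean of compounds falling within the control limits plus 3 SD of them, cut at about 14% in these data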;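 also: 0% = plate median of compound wells and 100% = 10 µM Aha-Tn7 peptide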
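Test system – human fibrin DD(E) · Times – 10 min preincubation, 3 h with tracer, room temperature · Detection – fluorescence polarization of the labelled Tn7 tracer · Measure – percent inhibition normalized to high-control wells · Benchmarks – high control wells with 10 µM unlabelled Aha-Tn7 peptide (full inhibition) · Repeats – singlicate testing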
Tn6 DDE FP = DD(E)-Tn6 binding inhibition, primary FP screen. P02675. Fibrin DD(E) TRITC-Tn6 fluorescence polarization displacement. inhibition, % at 8.3 µM. actives 0.21% (n = 370,000). AID 720509;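 active = inhibition above a per-campaign cutoff: mean of compounds within control limits plus 3 SD, cut at about 15% in these data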;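 also: 0% = median of all compound wells on the plate and 100% = blocking peptide control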
Tn7 DDE conf = confirmation of inhibitors of Tn7 binding to human fibrin DD(E). shares compounds with Tn7 DDE FP. FP displacement of TRITC-Tn7 peptide from DD(E); 0% set at plate's compound-well median. inhibition, % at 8.3 µM. actives 5% (n = 460);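 active = inhibition above the campaign cutoff, the mean of compounds within control limits plus 3 SD, cut at about 14% in these data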;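 also: 100% = median FP of high control wells holding Aha-Tn7 inhibitor peptide; displacers lower polarization since freed probe rises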
DDE Tn7 FP ctr = counter-screen for inhibitors of Tn7 peptide binding to fibrin DD(E). shares compounds with Tn7 DDE FP. TRITC-Tn7 probe displacement, fluorescence polarization. inhibition, % at 8.3 µM. actives 3% (n = 460). AID 720633;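 active = inhibition above the cutoff, the mean of compounds lying between the control bounds plus 3 SD of those compounds, cut at about 17% in these data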;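 also: 0% = median of compound sample wells and 100% = excess unlabeled Aha-Tn7 peptide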
DDE Tn6 FP ctr = counter-screen hit for Tn6 peptide-fibrin DD(E) binding disruption | shares compounds with Tn6 DDE FP | TRITC-Tn6 fluorescence polarization displacement; 0% = median of compound wells, not DMSO | inhibition, % at 8.3 µM | actives 2% (n = 680);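 active = inhibition above the mean of test compounds lying between the control limits plus 3 SD of those, cut at about 14% in these data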;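 also: 0% = median of compound wells and 100% = wells with Aha-Tn7 blocking peptide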
DDE Tn6 confirm = DD(E)-Tn6 binding inhibition, FP confirmation; actives 10% (n = 680); shares compounds with Tn6 DDE FP; inhibition, % at 8.3 µM; FP displacement of TRITC-Tn6 peptide from DD(E); 0% = per-plate median of test wells;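 active = inhibition above the mean of compounds lying within the control limits plus 3 SD, cut at about 16% in these data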;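 also: 100% = high control wells holding a competing inhibitor peptide at 10 µM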
PLCg1 ctr = inhibits human PLC-gamma1 in PLC-beta3 counter-screen; inhibition, % at 12.3 µM; purified PLC-gamma1, fluorogenic substrate, fluorescence; shares compounds with PLC-gamma1 inh; actives 3.1% (n = 3,300)
PLCb3 confirm = human PLC-beta3 inhibition, confirmation. shares compounds with PLC-gamma1 inh. purified PLC-beta3, fluorogenic substrate fluorescence. inhibition, % at 12.3 µM. actives 1% (n = 3,300). AID 743261; in the data active = inhibition above about 11%
* marks the source's active call; other numbers are inactive results. Rule as the data show it, unless noted: active = inhibition above about 9.5%; inactive = the rest.

What do the screens show for `Cc1ccc(-c2noc(-c3ccccc3C(=O)N3CCCC3)n2)cc1`?
proKLK7 act: 0.2; PLC-gamma1 inh: 3.4; PLC-beta3 inh: 3.2; NRP1-CendR mod: 4.4; Tn7 DDE FP: -6.7; Tn6 DDE FP: -6.6

How did CC1(C)CC2(CC(C)(C(=O)CSc3nc4ccccc4s3)OC2=O)C(=O)O1 (configuration not stated) do in these assays?
proKLK7 act: 0.4; PLC-gamma1 inh: 16.0*; PLC-beta3 inh: 11.3*; NRP1-CendR mod: -1.1; Tn7 DDE FP: 17.6*; Tn6 DDE FP: -2.0; Tn7 DDE conf: 1.1; DDE Tn7 FP ctr: -9.5; PLCg1 ctr: -3.0; PLCb3 confirm: -1.1

What do the screens show for `CCOC(=O)Cc1nc(N2CCN(Cc3cccc4c3OCO4)CC2)c2c(C)c(C(=O)OCC)sc2n1`?
proKLK7 act: -3.1; PLC-gamma1 inh: -5.5; PLC-beta3 inh: -4.4; Tn7 DDE FP: 1.7; Tn6 DDE FP: -7.4

What do the screens show for `N#CC1=C(N)Oc2ccc3ccc(O)cc3c2C1c1ccsc1` (configuration not stated)?
proKLK7 act: 0.4; PLC-gamma1 inh: -219.2; PLC-beta3 inh: -242.3; NRP1-CendR mod: 134.3; Tn7 DDE FP: 22.9*; Tn6 DDE FP: 168.6*; Tn7 DDE conf: 7.8; DDE Tn7 FP ctr: 37.8*; DDE Tn6 FP ctr: 7.8; DDE Tn6 confirm: 37.8*

How did O=C1C(N2CCOCC2)=Cc2cccc3cccc1c23 do in these assays?
proKLK7 act: -1.2; PLC-gamma1 inh: -111.2; PLC-beta3 inh: -159.6; NRP1-CendR mod: 117.9; Tn7 DDE FP: 21.9*; Tn6 DDE FP: 37.9*; Tn7 DDE conf: -0.1; DDE Tn7 FP ctr: 16.5*; DDE Tn6 FP ctr: -0.1; DDE Tn6 confirm: 16.5*

Results for CC(C)C(=O)NCCc1nc2ccccc2n1CCOc1ccccc1 ?
proKLK7 act: -0.9; PLC-gamma1 inh: 2.7; PLC-beta3 inh: 3.3; NRP1-CendR mod: 4.8; Tn7 DDE FP: 0.5; Tn6 DDE FP: 15.4*; DDE Tn6 FP ctr: 9.0; DDE Tn6 confirm: 8.0

What do the screens show for `Nc1cnccc1C(=O)O`?
proKLK7 act: 6.4; PLC-gamma1 inh: -51.8; PLC-beta3 inh: -62.9; NRP1-CendR mod: 135.0; Tn7 DDE FP: 13.8*; Tn6 DDE FP: 45.9*; Tn7 DDE conf: -1.7; DDE Tn7 FP ctr: -3.1; DDE Tn6 FP ctr: -1.7; DDE Tn6 confirm: -3.1

What do the screens show for `CCOCCCn1c(=S)[nH]c2cc(C(=O)NCC(OC)OC)ccc2c1=O`?
proKLK7 act: 0.1; PLC-gamma1 inh: -0.8; PLC-beta3 inh: -0.3; NRP1-CendR mod: 0.9; Tn7 DDE FP: -3.4; Tn6 DDE FP: 15.7*; DDE Tn6 FP ctr: -7.6; DDE Tn6 confirm: -14.7

What do the screens show for `CC(O)c1nc2ccccc2n1Cc1ccccc1` (configuration not stated)?
proKLK7 act: -0.6; PLC-gamma1 inh: 1.1; PLC-beta3 inh: -0.9; NRP1-CendR mod: -1.3; Tn7 DDE FP: -1.9; Tn6 DDE FP: 7.0

Results for Cc1cccc(C)c1-n1nnnc1C1(C)CN(S(C)(=O)=O)CC(=O)N1Cc1ccc(F)cc1 (configuration not stated) ?
proKLK7 act: 0.1; PLC-gamma1 inh: 2.8; PLC-beta3 inh: 3.0; Tn7 DDE FP: -4.5; Tn6 DDE FP: 16.0*; DDE Tn6 FP ctr: -2.4; DDE Tn6 confirm: -4.7

What do the screens show for `Oc1ccc(CNc2cccnc2)c2cccnc12`?
PLC-gamma1 inh: -0.5; PLC-beta3 inh: 0.7; Tn7 DDE FP: 1.7; Tn6 DDE FP: -1.9

Results for CCOC(=O)[C@]12CCCC=C1N(Cc1ccc(OC)cc1)C(=O)[C@@H]2CC(=O)NCCc1ccccc1OC ?
proKLK7 act: 9.1; PLC-gamma1 inh: -0.3; PLC-beta3 inh: 1.8; Tn7 DDE FP: -0.1; Tn6 DDE FP: -1.8

What do the screens show for `Cc1ccc(NC(=O)C(C)Sc2nnc(C)n2C)cc1` (configuration not stated)?
proKLK7 act: -0.8; PLC-gamma1 inh: -0.4; PLC-beta3 inh: -5.6; NRP1-CendR mod: 5.2; Tn7 DDE FP: -3.2; Tn6 DDE FP: 15.5*; DDE Tn6 FP ctr: 6.3; DDE Tn6 confirm: 1.1

What do the screens show for `O=c1ccc2[n+]([O-])c3ccc(O)cc3oc-2c1`?
proKLK7 act: -6.8; PLC-gamma1 inh: -130.3; PLC-beta3 inh: -197.3; NRP1-CendR mod: 7.0; Tn7 DDE FP: 1.8; Tn6 DDE FP: active; DDE Tn6 FP ctr: 2.0; DDE Tn6 confirm: 93.2*

What do the screens show for `CCCCNC(=O)CCC(=O)Nc1ccc2nc(N3CCCCC3)cc(C)c2c1`?
proKLK7 act: -0.2; PLC-gamma1 inh: -73.0; PLC-beta3 inh: -109.6; NRP1-CendR mod: -1.4; Tn7 DDE FP: 4.9; Tn6 DDE FP: 16.1*; DDE Tn6 FP ctr: 4.0; DDE Tn6 confirm: 3.1

Results for CCC(C)(C)C1CCc2c(sc(N)c2C(N)=O)C1 (configuration not stated) ?
proKLK7 act: -0.1; PLC-gamma1 inh: -23.5; PLC-beta3 inh: -26.4; NRP1-CendR mod: 4.4; Tn7 DDE FP: 7.0; Tn6 DDE FP: 17.4*; DDE Tn6 FP ctr: -3.0; DDE Tn6 confirm: -9.8

How did COC(=O)c1cc2c(c3c4cc(OC)ccc4n(S(=O)(=O)c4ccc(OC)cc4)c13)C(=O)N(Cc1ccc(N(C)C)cc1)C2 do in these assays?
proKLK7 act: -0.6; PLC-gamma1 inh: -10.7; PLC-beta3 inh: -13.3; Tn7 DDE FP: 1.5; Tn6 DDE FP: -8.6

Results for Cc1ccc2nc3c(cc(C(=O)NC4CCCC4)c(=N)n3C3CCCCC3)c(=O)n2c1 ?
proKLK7 act: -3.8; PLC-gamma1 inh: -308.1; PLC-beta3 inh: -385.4; NRP1-CendR mod: -0.7; Tn7 DDE FP: -8.1; Tn6 DDE FP: 1.0
